Compound activity from PubChem BioAssay.
The full list was thinned out, with hits kept by preference.
Insulin prom act – activators of insulin promoter-driven GFP, primary screen, imaging, TRM-6 cells, eGFP reporter, cell count; activation, % at 2 µM; actives 0.81% (n = 130,000); plate-scaled: unstimulated 0, stimulated control 100;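 active = activation at 2 µM above a set limit, confirmed on inspection of the cell images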;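 also: share of cells whose green reporter signal exceeds an intensity cutoff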
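System – human fetal islet-derived TRM-6 cells with tamoxifen-inducible insulin promoter–eGFP reporter · Amount – 1,000 cells per well · Schedule – overnight tamoxifen, then two-day compound incubation at 37 °C · Detection – high-content imaging of fixed cells with Hoechst nuclear stain · Read-out – percent cells above green-intensity threshold, converted to percent activation versus plate controls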
Hits are given with their value.

O=S(=O)(c1ccc(N2CCCC2)cc1)C(F)(F)F was read as Insulin prom act inactive.
Screening Cc1ccc(C)c(Cn2c(=O)n(CCCC(=O)NCc3ccco3)c(=O)c3sccc32)c1 returned Insulin prom act inactive.
Screening Cc1ccc2c(c1)N(CC(=O)NC1CCCc3ccccc31)C(=O)CO2 (stereo not given) returned Insulin prom act inactive.
COc1cc(/C=N/Nc2snc(SC)c2C#N)ccc1O was read as Insulin prom act inactive.
`CCOC(=O)c1ccc(CNCc2ccc(Br)cc2)cc1` gave Insulin prom act inactive.
For COc1cc(NC(=O)c2ccc(COc3ccccc3Br)o2)cc(OC)c1OC the results were Insulin prom act inactive.
`O=C(Nc1ccc(Cl)cc1)N(Cc1nnc2n1CCCCC2)c1ccccc1` gave Insulin prom act inactive.
`COCCCNC(=O)CN1C(=O)c2ccccc2C1=O` gave Insulin prom act inactive.
`N#CC1=C(N)C(C#N)(C#N)C(c2ccncc2)C2CN(C(=O)OCc3ccccc3)CC=C12` (stereo not given) gave Insulin prom act inactive.
For COc1cccc(N/C=C/C(=O)c2ccc(Br)cc2)c1 the results were Insulin prom act inactive.
`NC(=O)c1nn(CC(=O)Nc2ccc3c(c2)OCO3)cc1[N+](=O)[O-]` gave Insulin prom act inactive.
CCCN1CCC(NC(=O)Nc2ccc(F)cc2F)CC1 was read as Insulin prom act inactive.
O=C1OC(c2ccc(F)cc2)=C/C1=C\c1ccc([N+](=O)[O-])o1 was read as Insulin prom act inactive.
Screening CCCCCNC(=O)c1cc(S(=O)(=O)N2CCCCC2)ccc1F returned Insulin prom act 254.
`CCN1/C(=C/c2ccc3cc(C)ccc3[n+]2CC)Sc2cc(C)ccc21` gave Insulin prom act 614.
Screening CC(C)CNc1cc(Cl)c(S(=O)(=O)NCC(C)C)cc1C(=O)O returned Insulin prom act inactive.
Screening CCOC(=O)/C(C#N)=C\C=C1C=CN(C)C=C1 returned Insulin prom act 110.5.
`CC(C)(C)OC(=O)NNC(=O)C12CC3CC(CC(C3)C1)C2` gave Insulin prom act inactive.
For CCCCN1C(=O)/C(=C/C=C2\SCCN2C)SC1=S the results were Insulin prom act 408.
Screening CCOc1cccc(OCCOc2ccccc2[N+](=O)[O-])c1 returned Insulin prom act inactive.
Screening CCOC(=O)N1CCN(C(=O)C2c3cc(OC)c(OC)cc3C(=O)N3CCc4ccccc4C23)CC1 (stereo not given) returned Insulin prom act inactive.
Screening O=C(CN1CCCCC1)Nc1ccc(S(=O)(=O)N2CCOCC2)cc1 returned Insulin prom act inactive.
For S=c1[nH]nc(COc2ccc(Cl)cc2)n1C1CCCCC1 the results were Insulin prom act 437.
`COc1ccc(S(=O)(=O)NCC(c2cccnc2)N2CCN(c3ccccc3OC)CC2)cc1C` (stereo not given) gave Insulin prom act 185.7.
`Cc1cc(C(=O)NCC2COc3ccccc3O2)c2ccccc2n1` (stereo not given) gave Insulin prom act inactive.
`O=C(CSc1nnc(-c2ccco2)o1)c1ccccc1Cl` gave Insulin prom act inactive.
CC(=O)c1cn(CC(=O)Nc2ccc(C)c(C)c2)c2ccccc12 was read as Insulin prom act 533.
For CCN(CC(=O)NCCc1ccccc1)S(=O)(=O)c1ccc(Br)cc1 the results were Insulin prom act inactive.
Screening Cc1ccc(OCc2ccc(C(=O)Nc3ccc(C(N)=O)cc3)o2)c([N+](=O)[O-])c1 returned Insulin prom act inactive.
Screening CCN(CC(=O)O)S(=O)(=O)c1cc(Cl)ccc1Cl returned Insulin prom act inactive.
`CC1(C(=O)O)CCC(C(=O)Nc2ccccc2O)C1(C)C` (stereo not given) gave Insulin prom act inactive.
For CC1CCN(C(=O)C2CCN(S(=O)(=O)c3cnc[nH]3)CC2)CC1 the results were Insulin prom act 506.
CC(=O)c1c(O)cc(C)n(Cc2ccccc2)c1=O was read as Insulin prom act inactive.
For COc1ccc(C2(C(=O)Nc3ccc(C(=O)O)cc3)CCOCC2)cc1 the results were Insulin prom act inactive.
COc1cccc(N2CCN(C3CC(=O)N(c4ccc(F)c(Cl)c4)C3=O)CC2)c1 (stereo not given) was read as Insulin prom act inactive.
OCC1(C2=NOC(O)(C(F)(F)F)C2)CCCCC1 (stereo not given) was read as Insulin prom act inactive.
`CCOC(=O)CC1C(=O)NCCN1Cc1ccc(OC)c(OC)c1` (stereo not given) gave Insulin prom act inactive.
`Clc1ccc(Cc2ccc(SCc3ccccc3)nn2)c(Cl)c1` gave Insulin prom act inactive.
`Cc1ccc(CNc2ccc3c(c2)OCO3)cc1` gave Insulin prom act 440.5.
Screening O=C(CCS(=O)NCc1ccccc1)NCc1ccccc1 (stereo not given) returned Insulin prom act inactive.
For CCOC(=O)c1ccc(NC(=O)Nc2ccc3c(c2)OCCO3)cc1 the results were Insulin prom act inactive.
For COC(=O)c1[nH]c2ccc(C)cc2c1NS(=O)(=O)c1ccc(F)cc1 the results were Insulin prom act inactive.
CC(C(=O)Nc1ccccc1C(=O)N1CCOCC1)N(c1ccccc1)S(C)(=O)=O (stereo not given) was read as Insulin prom act inactive.
CCOC(=O)C(=CNc1ncccc1C)C(=O)OCC was read as Insulin prom act inactive.
Cc1cc(NC(=O)CSc2ncn(-c3ccccc3)n2)no1 was read as Insulin prom act inactive.
`Cc1ccc(-c2nnc(C)c(N3CCOCC3)n2)cc1` gave Insulin prom act inactive.
Screening Cc1cccc(N2C(=O)CC(N3CCN(Cc4ccc(Cl)cc4)CC3)C2=O)c1 (stereo not given) returned Insulin prom act inactive.
Screening Cc1ccc(S(=O)(=O)NCCCCCC(N)=O)cc1 returned Insulin prom act inactive.
`NS(=O)(=O)c1ccc(CCNC(=O)C2CCN(S(=O)(=O)c3cnc[nH]3)CC2)cc1` gave Insulin prom act inactive.
Screening COc1cc(Cl)cc2c1Sc1ccccc1/C2=C/CCN(C)C returned Insulin prom act inactive.
Cc1nn(-c2cccc(Cl)c2)c(Cl)c1/C=N/NC(=O)c1cccnc1 was read as Insulin prom act inactive.
For CCOc1ccc([N+](=O)[O-])c(N)c1 the results were Insulin prom act inactive.
For COc1ccc(C(=O)NCc2nnc(SCC(=O)N3CCC(C)CC3)o2)cc1OC the results were Insulin prom act inactive.
`CCOC(=O)N1CCC(NC(=O)c2cc(S(=O)(=O)N3CCCCC3)ccc2F)CC1` gave Insulin prom act inactive.
Screening CCOc1ccc2c(c1)/C(=C(\C(Cl)=C(Cl)Cl)[N+](=O)[O-])N2 returned Insulin prom act 376.
Screening Cc1cc(C)c(Cc2c(C)nc3c(C(=O)NCc4ccco4)cnn3c2C)c(C)c1 returned Insulin prom act inactive.
Screening N#Cc1cc2c(=O)n3ccccc3nc2n(Cc2ccco2)c1=NC(=O)c1ccco1 returned Insulin prom act inactive.
Cc1cc(C)c(S(=O)(=O)Cc2ccc(Cl)cc2)c(=O)[nH]1 was read as Insulin prom act inactive.
Screening CCNC(=O)c1ccc(N(C)S(=O)(=O)c2cccs2)cc1 returned Insulin prom act inactive.
Screening COC(=O)c1ccc(/C=N/NS(=O)(=O)c2cc(C)ccc2C)cc1 returned Insulin prom act inactive.
CCN(CC)C(=O)CSc1nnc(-c2ccco2)o1 was read as Insulin prom act 500.
Screening CNC(=S)Nc1cc(OC)ccc1OC returned Insulin prom act inactive.
`Cn1nc(-c2ccccc2)c2nc3ccccc3nc21` gave Insulin prom act 150.0.
For CN1c2ccccc2N(C)C1c1ccc2c(c1)OCO2 the results were Insulin prom act inactive.
